These results are taken from ChEMBL document CHEMBL1144254, “Synthesis and SAR of novel 4,5-diarylimidazolines as potent P2X7 receptor antagonists” (Bioorg Med Chem Lett, 2005).

Bounds are passed on as bounds.

This assay relates to U373 MG. Put plainly: Inhibitory concentration against YOPRO-1 dye uptake in U373MG cells stably expressing human P2X purinoceptor 7 using fluorescence assay. Format: functional, cell-based, U-373MG ATCC. In short, it runs like this:
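U373 cells stably expressing human P2X7 were grown overnight on collagen-coated plates at 35,000 cells/well. They were then preincubated 20 min at 37°C with increasing compound concentrations, in duplicate, in Mg²⁺/Ca²⁺-free HBSS. YO-PRO-1 iodide and then Bz-ATP were added, followed by 1.5 h at 37°C. Fluorescence was read at 485/530 nm against a no-compound control, and IC50 came from a nonlinear sigmoidal fit; means of duplicates, one or two experiments.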
As a reminder, the IC50 is the point on the concentration scale where inhibition reaches its midpoint. Low values mean greater potency, high ones weaker potency. In turn, `Clc1ccccc1CCC1=N[C@H](c2ccccc2)[C@H](c2ccccc2)N1` came in with an IC50 of 70 nM.
To `c1ccc(C(CC2=N[C@H](c3ccccc3)[C@H](c3ccccc3)N2)c2ccccc2)cc1` belongs 320 nM; to `Cc1ccccc1CCC1=N[C@H](c2ccccc2)[C@H](c2ccccc2)N1`, 70 nM; to `Cc1ccccc1CC1=N[C@H](c2ccccc2)[C@H](c2ccccc2)N1`, 320 nM.
Take `c1ccc([C@H]2N=C(C3Cc4ccccc4C3)N[C@H]2c2ccccc2)cc1`: the IC50 came out at 50 nM. Compared with the last compound, the IC50 is about 6.4-fold lower.
In turn, `C[C@H](C1=N[C@H](c2ccccc2)[C@H](c2ccccc2)N1)c1ccccc1` showed an IC50 of 110 nM. Compared with the last compound, the IC50 is about 2.2-fold higher.
On to `c1ccc([C@H]2C[C@@H]2C2=N[C@H](c3ccccc3)[C@H](c3ccccc3)N2)cc1`, for which the IC50 was over 1000 nM.
Consider `c1ccc(CCCCC2=N[C@H](c3ccccc3)[C@H](c3ccccc3)N2)cc1`, for which the IC50 was 610 nM. That is a sub-micromolar value.
For `Cc1ccc(CC2=N[C@H](c3ccccc3)[C@H](c3ccccc3)N2)cc1`, the midpoint of inhibition, the IC50, lay at 80 nM. Compared with the last compound, the IC50 is about 7.6-fold lower.
In turn, `c1ccc([C@H]2N=C(CC3Cc4ccccc4C3)N[C@H]2c2ccccc2)cc1` had a concentration for half-maximal inhibition (IC50) of 240 nM.
The compound `Fc1ccc(CCC2=N[C@H](c3ccccc3)[C@H](c3ccccc3)N2)cc1F` returned an IC50 of 120 nM.
`Clc1ccccc1CC1=N[C@H](c2ccccc2)[C@H](c2ccccc2)N1` displayed an IC50 of 160 nM.
The compound `Clc1cccc(CCC2=N[C@H](c3ccccc3)[C@H](c3ccccc3)N2)c1` had an IC50 of 120 nM.
Consider `CC(Cc1ccccc1)C1=N[C@H](c2ccccc2)[C@H](c2ccccc2)N1` (some centres not stated), for which the IC50 stood at 570 nM.
Compound `Fc1cccc(CCC2=N[C@H](c3ccccc3)[C@H](c3ccccc3)N2)c1` registered an IC50 of 40 nM.
Take `C[C@@H](CC1=N[C@H](c2ccccc2)[C@H](c2ccccc2)N1)c1ccccc1`: the IC50 amounted to 30 nM.
To `CC(C)(CC1=N[C@H](c2ccccc2)[C@H](c2ccccc2)N1)c1ccccc1` belongs 10 nM; to `Cc1ccc(CCC2=N[C@H](c3ccccc3)[C@H](c3ccccc3)N2)cc1`, 2190 nM; to `Fc1ccc(CC2=N[C@H](c3ccccc3)[C@H](c3ccccc3)N2)cc1`, 80 nM.
As for `Clc1ccc(CC2=N[C@H](c3ccccc3)[C@H](c3ccccc3)N2)cc1`, inhibition was half-maximal at 270 nM (IC50).
Turning to `COc1ccccc1CCC1=N[C@H](c2ccccc2)[C@H](c2ccccc2)N1`, the half-maximal inhibitory concentration (IC50) stood at 830 nM.
`Fc1cccc(CC2=N[C@H](c3ccccc3)[C@H](c3ccccc3)N2)c1`: the IC50 was 80 nM.
Compound `COc1ccc(CCC2=N[C@H](c3ccccc3)[C@H](c3ccccc3)N2)cc1` registered an IC50 of over 3000 nM.
For the compound `c1ccc(CCC2=N[C@H](c3ccccc3)[C@H](c3ccccc3)N2)cc1`, the midpoint of inhibition, the IC50, lay at 80 nM.
Regarding `COc1ccc(CCC2=N[C@H](c3ccccc3)[C@H](c3ccccc3)N2)cc1OC`, the IC50 is over 3000 nM.
To `FC(F)(F)c1ccc(CC2=N[C@H](c3ccccc3)[C@H](c3ccccc3)N2)cc1` belongs 400 nM; to `Clc1cccc(CC2=N[C@H](c3ccccc3)[C@H](c3ccccc3)N2)c1`, 30 nM; to `Fc1ccc(CC2=N[C@H](c3ccccc3)[C@H](c3ccccc3)N2)cc1F`, 30 nM.
Under `Fc1ccc(CCC2=N[C@H](c3ccccc3)[C@H](c3ccccc3)N2)cc1` stands 220 nM; under `c1ccc(CCCC2=N[C@H](c3ccccc3)[C@H](c3ccccc3)N2)cc1`, 540 nM.
Under `c1ccc(C2=N[C@@H](c3ccccc3)[C@@H](c3ccccc3)N2)cc1` stands 3800 nM; under `COc1cccc(CC2=N[C@H](c3ccccc3)[C@H](c3ccccc3)N2)c1OC`, over 3000 nM; under `Fc1ccccc1CC1=N[C@H](c2ccccc2)[C@H](c2ccccc2)N1`, 580 nM.
`Clc1ccc(CCC2=N[C@H](c3ccccc3)[C@H](c3ccccc3)N2)cc1Cl` gave an IC50 of 1400 nM.
Regarding `Clc1ccc(CCC2=N[C@H](c3ccccc3)[C@H](c3ccccc3)N2)cc1`, the IC50 was over 1000 nM.
To `Fc1ccccc1CCC1=N[C@H](c2ccccc2)[C@H](c2ccccc2)N1` belongs 160 nM; to `Fc1cccc(CC2=N[C@H](c3ccccc3)[C@H](c3ccccc3)N2)c1F`, 930 nM.
